Source: PubChem
This is a sample that favours compounds with a hit; in the whole collection about 3.9% have one here.
OX1R antag-1: antagonists of human orexin 1 receptor (OX1R); OX1R-expressing cells, FRET antagonist read-out; inhibition, % at 6.6 µM; actives 1.8% (n = 330,000); AID 485270; in the data active means inhibition mostly above about 38%, no sharp cut-off; inactive means mostly below about 40%
CHO parental Ca: counter-screen: ATP calcium response change in parental CHO cells; parental CHO-K1, ATP-induced calcium, Fluo-8 fluorescence; inhibition, % at 5.6 µM; actives 0.63% (n = 330,000); AID 463079;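 active means inhibition above that plate's mean sample inhibition plus 3 SD, cut at about 26% in these data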
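Measured by: calcium-sensitive Fluo-8 fluorescence / Test system: CHO parental line / Controls: ATP-challenged DMSO wells low, unchallenged DMSO wells high / Measure: % inhibition / Compound: single nominal dose of 5.6 µM per compound / Replicates: single well per compound, no replicates / Reagent: ATP as calcium-mobilizing challenge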
TAAR1 agonist: agonists of human TAAR1; Q96RJ0; CHO RD-HGA16 TAAR1, Fluo-8 calcium fluorescence; vehicle wells 0%, saturating PEA agonist 100%; activation, % at 3 µM; actives 0.99% (n = 360,000);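 active means activation above the mean activation of all test compounds in the run plus 3 SD, cut at about 38% in these data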
Target sequence (Q96RJ0 whole entry, looked up): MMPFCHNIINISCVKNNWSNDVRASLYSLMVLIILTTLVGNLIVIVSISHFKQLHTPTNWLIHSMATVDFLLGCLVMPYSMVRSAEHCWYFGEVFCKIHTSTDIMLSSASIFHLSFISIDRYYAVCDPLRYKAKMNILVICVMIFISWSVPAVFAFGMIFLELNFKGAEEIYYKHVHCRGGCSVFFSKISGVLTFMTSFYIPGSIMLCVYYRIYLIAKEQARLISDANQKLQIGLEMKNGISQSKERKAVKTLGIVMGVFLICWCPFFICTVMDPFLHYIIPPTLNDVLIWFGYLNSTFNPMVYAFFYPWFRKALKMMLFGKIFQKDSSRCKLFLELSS
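Benchmarks: low control DMSO, high control PEA (EC100); System: CHO RD-HGA16 cells carrying human TAAR1 plus Gα16; Detection: Fluo-8 fluorescence, 5 s baseline then 140 s kinetic read; Schedule: 17-24 h plating, Fluo-8 75 min 37 °C, 30 min RT; Read-out basis: % activation from peak over basal fluorescence ratio, DMSO-to-PEA scaled.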
TAAR1 antag: antagonists of human TAAR1; Q96RJ0; CHO RD-HGA16 TAAR1, Fluo-8 calcium fluorescence, antagonist; inhibition, % at 3 µM; actives 1.5% (n = 360,000); AID 624466;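 active means inhibition above a per-plate cutoff, the mean inhibition of test compounds on that plate plus 3 SD, cut at about 49% in these data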
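Test system – hTAAR1-expressing CHO RD-HGA16 cells, Gα16-coupled · Reagent – β-PEA at EC80 concentration, post-compound challenge · Compound dosing – 3 µM, single point · Timing – 140 s kinetic read after compound, 140 s after agonist · Detection – Fluo-8 intracellular calcium dye fluorescence, real-time kinetic reads · Control set – DMSO and EC80 PEA controls · Repeats – n of 1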
OX1R antag-2: antagonists of human orexin 1 receptor. O43613. CHO/OX1R cells, Fluo-8 calcium fluorescence, orexin A. inhibition, % at 5 µM. actives 0.43% (n = 330,000). AID 434989;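 active means inhibition above its plate's threshold, mean inhibition of all tested compounds on the plate plus 3 SD, cut at about 37% in these data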
nonsel antag count: nonselective antagonist in TAAR1 antagonist counter-screen; counterscreen cell line, calcium fluorescence, antagonist mode; shares compounds with TAAR1 antag; inhibition, % at 3 µM; actives 77% (n = 2,400); in the data active means inhibition above about 22%;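 further: CHO-Ga16 host cells stimulated with ATP at an EC80 level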
TAAR1 antag conf: confirmation of human TAAR1 antagonists; shares compounds with TAAR1 antag; TAAR1-expressing cells, fluorescence antagonist read-out; inhibition, % at 3 µM; actives 40% (n = 2,400); in the data active means inhibition above about 49%;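 further: CHO-Ga16 host cells challenged with agonist PEA near its EC80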
Ga16 ag counter-1: nonselective Ga16 agonism, counter-screen | shares compounds with TAAR1 antag | Ga16-expressing cells, calcium fluorescence, agonist counterscreen | activation, % at 3 µM | actives 18% (n = 2,400); in the data active means activation above about 12%
TAAR1 ag counter: activates human TAAR1 in antagonist counter-screen | hTAAR1 cell line, fluorescence activation, agonist mode | actives 2% (n = 2,400) | shares compounds with TAAR1 antag | activation, % at 3 µM; in the data active means activation above about 37%;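 further: CHO cells stably expressing TAAR1 with calcium dye readout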
TAAR1 ag confirm: human TAAR1 agonism, confirmed; shares compounds with TAAR1 agonist; CHO RD-HGA16 TAAR1, Fluo-8 calcium fluorescence; scaled: DMSO 0%, maximal phenethylamine 100%; activation, % at 3 µM; actives 82% (n = 2,400);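 active means activation above a cutoff set at the run's mean compound activation plus 3 SD, cut at about 39% in these data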
Ga16 ag counter-2: counter-screen for TAAR1 agonists: nonselective agonists in parental cells | shares compounds with TAAR1 agonist | CHO-Ga16 parental, Fluo-8 calcium fluorescence; normalized to maximal ATP response, DMSO zero | activation, % at 3 µM | actives 50% (n = 2,400) | AID 651787;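 active means activation above the run cutoff, the mean activation over all tested wells plus 3 SD, cut at about 12% in these data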
TAAR1 desensitize: TAAR1 response desensitization, agonist counter-screen; CHO RD-HGA16 hTAAR1, Fluo-8 calcium, beta-PEA response inhibition; shares compounds with TAAR1 agonist; actives 46% (n = 2,400); AID 651951; inhibition, % at 3 µM;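 active means inhibition above the run cutoff, the mean inhibition of all test compounds plus 3 SD, cut at about 49% in these data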;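 further: beta-PEA stimulus applied at its EC80; loss of beta-PEA calcium signal after compound pretreatment read as receptor desensitization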
Ga16 antag count: nonselective Ga16 antagonist in TAAR1 agonist counter-screen; shares compounds with TAAR1 agonist; CHO-Ga16 ATP-induced calcium, Fluo-8 fluorescence; inhibition, % at 3 µM; actives 39% (n = 2,400);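 active means inhibition above the plate's mean compound inhibition plus 3 SD, computed per plate, cut at about 22% in these data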
Hits are given with their value; i = inactive; nt = no result given; ! = not confirmed by another sample.

SMILES	OX1R antag-1	CHO parental Ca	TAAR1 agonist	TAAR1 antag	OX1R antag-2	TAAR1 ag confirm	Ga16 ag counter-2	TAAR1 desensitize	Ga16 antag count	others
COc1cc(/C=N\NC(=O)c2ccc(-c3ccccc3)cc2)cc(OC)c1OC(C)=O	nt	nt	i	60.8	nt	nt	nt	nt	nt	nonsel antag count=29.0;TAAR1 antag conf=i;Ga16 ag counter-1=i;TAAR1 ag counter=i
S=C1NCCOc2ccccc21	nt	nt	i	i	nt	nt	nt	nt	nt
Cc1cc(/C=C2\C(=N)N3N=C(c4ccco4)SC3=NC2=O)c(C)n1Cc1ccccc1	i	41.3	130.1	103.0	103.8	107.3	79.2	104.2	90.8
O=S1(=O)CC(N2CC=CC2)CN1Cc1ccc(F)cc1 (stereo unspecified)	nt	nt	i	i	nt	nt	nt	nt	nt
CCOC(=O)C1Nc2ccc(C(F)(F)F)cc2C2c3ccccc3CC12 (stereo unspecified)	i	i	i	i	i	nt	nt	nt	nt
CC(C)(C)S(=O)N1Cc2cc(C(=O)O)nc(-c3cccc(-c4cc5ccccc5o4)c3)c2[C@H]1CCO (stereo partly specified)	nt	nt	i	i	nt	nt	nt	nt	nt
Nc1ncnc(N)c1NC(=O)c1ccccc1	nt	nt	i	i	nt	nt	nt	nt	nt
NS(=O)(=O)c1ccc(CCNC(=O)CNCCc2ccccc2)cc1	i	i	71	i	i	90	i	70	i
CN(CCOc1ccccc1)C(=O)c1cc([N+](=O)[O-])ccc1N1CCOCC1	i	i	i	i	i	nt	nt	nt	nt
CC1CCCN(c2c([N+](=O)[O-])c(=O)oc3ccccc23)C1 (stereo unspecified)	i	i	nt	nt	i	nt	i	nt	i
COc1ccc(CCNC2=NCCS2)cc1	i	i	59	i	i	62	i	i	i
O=C(NCCc1ccccc1)C(=O)NCC1OCCN1S(=O)(=O)c1ccc([N+](=O)[O-])cc1 (stereo unspecified)	i	i	47	i	i	73	i	i	i
CN(C[C@H](Cc1ccccc1)N(C[C@H](Cc1cccc2ccccc12)N(CCc1ccccc1)N=O)N=O)N=O	i	i	69.4!	i	i	46.5	i	i	i
Cc1ccc(O)c(C(=O)CC(=O)c2ccc(Cl)cc2)c1	i	i	54	i	i	43	23	51	37
CC(C)(C)C1CCc2onc(C(=O)NC3CCCC3)c2C1 (stereo unspecified)	i	i	45	i	i	71	39	i	i
CC(C)Oc1ccc(N2CC(C(=O)OCC(=O)NCc3ccccc3)CC2=O)cc1 (stereo unspecified)	i	i	i	i	i	nt	nt	nt	nt
O=C1c2cccc3c(N4CCCCC4)ccc(c23)C(=O)N1c1cccc(O)c1	i	56	121	79	56	i	32	i	48
S=C1SCN(CCc2ccccc2)CN1CCc1ccccc1	nt	nt	82	86	nt	90	i	92	i
N/C(=N\OC(=O)Oc1ccccc1)c1cccc([N+](=O)[O-])c1	i	i	i	i	i	nt	nt	nt	nt
COC(=O)[C@H](Cc1ccccc1)N1CC(N2CCCC2)CS1(=O)=O (stereo partly specified)	nt	nt	i	i	nt	nt	nt	nt	nt
